In the EternaBench riboswitch data:

System: MS2 coat protein
Experiment: apparent Kd, MS2 coat protein; higher = weaker binding; RNA-MaP array
Outline: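 Binding of fluorescently labeled MS2 coat protein, at 1.5 nM to 3 μM and room temperature, was measured with or without input ligand on designed RNAs transcribed on an Illumina sequencing chip from sequenced DNA templates. Apparent Kd was defined as the median of per-cluster binding-curve fits. No design measured on fewer than 10 clusters was kept.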

[1] = designed as: ON switch for flavin mononucleotide, no ligand
[2] = ligand present: flavin mononucleotide, designed as: ON switch for flavin mononucleotide
[3] = designed as: OFF switch for flavin mononucleotide, no ligand
[4] = ligand present: flavin mononucleotide, designed as: OFF switch for flavin mononucleotide
[5] = designed as: OFF switch for theophylline, no ligand
[6] = ligand present: theophylline, designed as: OFF switch for theophylline

| Sequence | apparent Kd [3] | apparent Kd [4] | other results |
| --- | --- | --- | --- |
| CACCCGUCGACUUAGGAUAUACUGUUGUGAACAUGAGGAUCACCCAUGUAUUAAGCUAGAACGAAGUAGAAGGAAGUUUUCCUUGC |  |  | apparent Kd [1]: 15.6 nM; apparent Kd [2]: 13.1 nM |
| UUACAACAUGAGGAUCACCCAUGUUAGGAUAUACGAGGGACAGCGCGGUUAUAUCCCUGUAGAAGGAACACGGG | 39.6 nM | 47.6 nM |  |
| CUGACGAGCUUUUUGUCAGGUUGUGUAGAUACCAGUUCUCUGGUGAACCCUUGGCAGCUAACAACAUGAGGAUCACCCAUGUGAU |  |  | apparent Kd [5]: 83.7 nM; apparent Kd [6]: 326 nM |
| UUCUCAUCGUACAUGAGGAUCACCCAUGUCUCCCAUUUACCCUAGGAUAUGAAAGACCUUUACUCUCAGAAGGAGGAUGAUGCA |  |  | apparent Kd [1]: 63.2 nM; apparent Kd [2]: 51.9 nM |
| CCGCGACCUGAGAAGGGCUGCCAAGGGAGACACAUGAGGAUCACCCAUGUCGGGUGGUCCUGCUAGCAGGAUAUCAUCGCAGGA | 173 nM | 225 nM |  |
| GCGGGACAUGAGGAUCACCCAUGUGAGGAUAUGUGCAGUGGCAGGGACAGUUAAAAGUACAGAAGGCACAGCCC | 19.7 nM | 17.6 nM |  |
| AUUAACUGGUAAGAUACCAGAGUCGGGAUCUACAUGAGGAUCACCCAUGUUCUAAAGUCGCUCCCUUGGCAGCUUCAAUGAGUCG |  |  | apparent Kd (designed as: ON switch for theophylline, no ligand): 35.3 nM; apparent Kd (ligand present: theophylline, designed as: ON switch for theophylline): 36 nM |
| GUAACUCAGGUCAGGAUAUUCGAGUAAGGGAAAACGAAGAAGGGACAUGAGGAUCACCCAUGUAACACGACUAU | 18.1 nM | 86.3 nM |  |
| UCCCAGCAAGGAUAUACAUGAAAAGGUAAAGAAGAAAAGAAACAUGAGGAUCACCCAUGUAGAAGGUGCAAGAG | 15.5 nM | 18.4 nM |  |
| GUCGUAGGCUAAGGAUAUAGUGAAAGAGUGAAGGCCUGAUCAGACAUGAGGAUCACCCAUGUGAACUAGAAGGUAGGCAAGGCU | 13.5 nM | 12.5 nM |  |
| AUUGUGUAAGGAUAUUAUAGAAGAGGUAGGCAACUUCUGAAUAAGAAGGUACAUGAGGAUCACCCAUGUUCAAU | 11.7 nM | 12.1 nM |  |
| AGGUGCAUCAAGAAGGAUGACAUGAGGAUCACCCAUGUACAAAAGGCGCGAUUUACAAAUCGUACAUAGGAUAUUGUGCAUGUU |  |  | apparent Kd [1]: 71.2 nM; apparent Kd [2]: 24.6 nM |
| GAUGGCCUAGGAUAUACGCGUUGGUUGGCUCGUCACGAUACACAUGAGGAUCACCCAUGUAGAAGGAGGAGAGU | 10.5 nM | 11.7 nM |  |
| GAAACAUUCCCGAGUUUCUACAUGAGGAUCACCCAUGUCCCAUAGGAUAUCUCUACCAGCCGCCGAGAGAAGGAUGUAGUCACU |  |  | apparent Kd [1]: 185 nM; apparent Kd [2]: 148 nM |
| CAUUACCAUGUUAGGAUAUCCUGCGGAAUUGCCCUGGAGAAGGAACAUGAGGAUCACCCAUGUGCACAAACAAC | 17.6 nM | 26.1 nM |  |
| AGUGCUACGUGUAAUCAAAGAGAACCAGAUACCAGAUUAGCAUACAUCCCUUGGCAGCUGCAUACAUGAGGAUCACCCAUGUCAG |  |  | apparent Kd [5]: 37.2 nM; apparent Kd [6]: 39.1 nM |
| CGGCGGGACUCACAUGAGGAUCACCCAUGUUUAAAGGGUCAAAAGGAUAUGAAAACAGCAAGUAAUCAGAAGGUUUACCUAGUG | 14.5 nM | 15.8 nM |  |
| AUAAAACUAAUACAUGAGGAUCACCCAUGUGAAACACAUACGAGAAGGGCGACAGUCUCAUACACGCAGGAUAUCGGCUAAACG |  |  | apparent Kd [1]: 10.8 nM; apparent Kd [2]: 9.95 nM |
| AUCAAGUCAGGAUAUGAACUAAAGAUGGAAAACGUAGCAAAACAGAAGGGACAUGAGGAUCACCCAUGUGGAAG | 19.9 nM | 17 nM |  |
| ACCCUCUAUGAGAAGGAGAGCUUCGCUAGUUAUCUAGGAUAUCACGGAGGACCACUGACACUCCGACAUGAGGAUCACCCAUGU |  |  | apparent Kd [1]: 16.5 nM; apparent Kd [2]: 13.9 nM |
| CGAGCAAGAGGAUAUACGAAGACGGUAUGAGUCAACCUCAAACAUGAGGAUCACCCAUGUAGAAGGCUUCUCAU | 7.46 nM | 9.74 nM |  |
| GUCCUCGACACGGCCGCCACUGGCUCGCCUGUUGGCGCCGACCCACAUGAGGAUCACCCAUGUUCCAGGACCGGGUGUCACAGCA |  |  | apparent Kd (designed as: ON switch for tryptophan, no ligand): 224 nM; apparent Kd (ligand present: tryptophan, designed as: ON switch for tryptophan): 157 nM |
